Experimental data published in ChEMBL document CHEMBL2331390, “Telomere shortening and cell senescence induced by perylene derivatives in A549 human lung cancer cells” (Bioorg Med Chem, 2013).
Active and inactive are the calls of the source. The rule behind the calls is not given here.

What was measured:
[1] = tested on: A549; assay: Cytotoxicity against human A549 cells assessed as colony formation at 0.8 uM incubated for 30 days followed by subculturing in compound-free medium measured after 14 days by crystal violet staining method relative to control; type: functional
Method in brief: (§1)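 A549 cells from the long-term culture (0.4 or 0.8 μM, medium changed every 3 days, replated every 6 days) were collected on the stated day. 2×10^3 cells seeded per 10-cm dish, fed every 4-5 days. Colonies stained with crystal violet after 14 days and counted; expressed as % of control. Controls under 25 colonies excluded. Three independent experiments.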

[2] = species on record: Homo sapiens; assay: Binding affinity to human TERT1 5'-AAGGGGAGGGGCTGGGAGGGCCCGGA-3' DNA assessed as induction of intramoleculsr G-quadruplex formation after 10 hrs by PAGE analysis
Method in brief: (§2)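 FAM-labeled G-rich strand (2 µM) and complementary C-rich strand (2 µM) with compound in 10 mM Tris-HCl pH 7.4, 100 mM KCl. Heated to 95 °C for 5 min, slowly cooled to 55 °C, held 10 h, then cooled to 4 °C. Duplex vs G-quadruplex resolved on 16% native PAGE with 50 mM KCl (4 °C, 350 V, 10 h) and fluorescence-imaged.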

[3] = species on record: Homo sapiens; assay: Binding affinity to human TERT2 5'-GGGGGCTGGGCCGGGGACCCGGGAGGGGTCGGGACGGGGCGGGG-3' DNA assessed as induction of intermolecular G-quadruplex formation at 8 to 32 uM after 10 hrs by PAGE analysis; method in brief: as §2
[4] = species on record: Homo sapiens; assay: Binding affinity to human telomeric 5'-AGATAGTTAGGGTTAGGGTTAGGGTTAGGGTT-3' DNA assessed as induction of intramoleculsr G-quadruplex formation after 10 hrs by PAGE analysis; method in brief: as §2
[5] = tested on: A549; assay: Cytotoxicity against human A549 cells assessed as colony formation at 0.4 uM incubated for 78 days followed by subculturing in compound-free medium measured after 14 days by crystal violet staining method relative to control; type: functional; method in brief: as §1
[6] = tested on: A549; assay: Binding affinity to human TERT promoter DNA sequence in human A549 cells assessed as telomere restriction fragment length at 0.8 uM after 6 days by TeloTAGGG-based chemiluminescence assay (reference value: 3.4 kb); type: cell-based
Method in brief: (§3)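 Genomic DNA from A549 cells kept long-term with 0.4 or 0.8 μM compound (medium changed every 3 days, replated every 6 days). DNA isolated with DNAzol. 2 µg digested with RsaI/HinfI, run on 0.8% agarose, Southern-blotted, hybridized with DIG-labeled telomeric probe, anti-DIG alkaline phosphatase, chemiluminescence. Mean TRF = Σ(ODi)/Σ(ODi/Li).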

[7] = tested on: A549; assay: Binding affinity to human TERT promoter DNA sequence in human A549 cells assessed as decrease in TERT mRNA expression after 24 hrs by semi-quantitative PCR analysis; type: cell-based
Method in brief: (§4)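 A549 cells (3.0×10^5) grown 24 h in RPMI 1640 + 10% FBS at 37 °C, 5% CO2, then exposed to compound for 24 h. Total RNA by Trizol, reverse transcribed, hTERT amplified with specific primers. Semi-quantitative and real-time SYBR Green PCR (45 cycles), standard-curve method, normalized to GAPDH. Three independent experiments.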

[8] = tested on: A549; assay: Antiproliferative activity against human A549 cells assessed as decrease in population doubling at 0.4 uM after 78 days; type: functional, cell-based
Method in brief: (§5)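 A549 cells (1.5×10^5) seeded in RPMI 1640 + 10% FBS with 0.4 or 0.8 μM perylene or medium only. Medium changed every 3 days. Every 6 days, at confluence, cells were trypsinized, counted by hemocytometer and replated at 1.5×10^5. Population doublings n = (log Pn − log P0)/log 2, cumulated against time. Three independent experiments.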

[9] = tested on: A549; assay: Antiproliferative activity against human A549 cells assessed as decrease in population doubling at 0.8 uM after 78 days relative to control; type: functional; design: scale not given: the % may be the effect or the level left; method in brief: as §5
[10] = tested on: A549; assay: Induction of senescence in human A549 cells assessed as increase in beta-galactosidase activity at 0.4 to 0.8 uM incubated for 78 days followed by subculturing on compound-free medium measured after 48 hrs by fluorescence microscopic analysis; type: functional, cell-based
Method in brief: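 A549 cells from the long-term treatment replated and grown 48 h. Fixed in 2% formaldehyde/0.2% glutaraldehyde for 5 min at RT. Stained overnight with 1 mg/ml X-gal in pH 6 citrate/phosphate buffer with 5 mM ferro/ferricyanide, 150 mM NaCl, 2 mM MgCl2. Enlarged blue cells scored by microscopy.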

[11] = tested on: A549; assay: Binding affinity to human TERT promoter DNA sequence in human A549 cells assessed as telomere restriction fragment length at 0.4 uM after 6 days by TeloTAGGG-based chemiluminescence assay (reference value: 3.4 kb); type: cell-based; method in brief: as §3
[12] = tested on: A549; assay: Binding affinity to human TERT promoter DNA sequence in human A549 cells assessed as inhibition of telomerase-mediated MTS primer extension after 24 hrs by fluorescence-based TRAP assay; type: cell-based
Method in brief: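 A549 cells exposed to compound for 24 h, lysed in CHAPS buffer, protein measured by Bradford. 6 µg lysate protein used as telomerase source in fluorescent TRAP with MTS primer (no G-quadruplex motif), with no phenol-chloroform step. FAM-primer PCR, native PAGE, fluorescence quantified. Mean ± SD of three experiments.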

[13] = tested on: A549; assay: Cytotoxicity against human A549 cells assessed as colony formation at 0.4 uM incubated for 30 days followed by subculturing in compound-free medium measured after 14 days by crystal violet staining method relative to control; type: functional; method in brief: as §1
[14] = tested on: A549; assay: Cytotoxicity against human A549 cells assessed as reduction in colony formation incubated for 30 days followed by subculturing in compound-free medium measured after 14 days by crystal violet staining method; type: functional, cell-based; method in brief: as §1
[15] = tested on: A549; assay: Cytotoxicity against human A549 cells assessed as colony formation at 0.4 uM incubated for 6 days followed by subculturing in compound-free medium measured after 14 days by crystal violet staining method relative to control; type: functional; method in brief: as §1
[16] = tested on: A549; assay: Binding affinity to human TERT promoter DNA sequence in human A549 cells assessed as telomere restriction fragment length at 0.4 uM after 30 days by TeloTAGGG-based chemiluminescence assay (reference value: 3.3 kb); type: cell-based; method in brief: as §3
[17] = tested on: A549; assay: Binding affinity to human TERT promoter DNA sequence in human A549 cells assessed as telomere restriction fragment length at 0.4 uM after 78 days by TeloTAGGG-based chemiluminescence assay (reference value: 3.4 kb); type: cell-based; method in brief: as §3
[18] = tested on: A549; assay: Binding affinity to human TERT promoter DNA sequence in human A549 cells assessed as decrease in TERT mRNA expression at 6 uM after 24 hrs by semi-quantitative PCR analysis relative to control; type: cell-based; design: scale not given: the % may be the effect or the level left; method in brief: as §4
[19] = Binding affinity to TSG4 primer DNA (unknown origin) assessed as inhibition of telomerase-mediated extension of primer […] by fluorescence-based TRAP assay
Method in brief: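 Cell-free TRAP. Compound preincubated with TSG4 primer in telomerase buffer (20 mM Tris-HCl pH 7.4, 1.5 mM MgCl2, 63 mM KCl, 1 mM EGTA, 200 µM dNTPs) at 37 °C for 2 h. Crude telomerase (50 ng) from telomerase-transfected HEK293T added, 30 °C for 30 min. Compound removed by phenol-chloroform, products ethanol-precipitated, PCR with FAM-tagged primer, 8% native PAGE, phosphoimaging. IC50 ± SD from three experiments.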

[20] = tested on: A549; assay: Antiproliferative activity against human A549 cells assessed as decrease in cell viability at 0.8 uM after 78 days relative to control; type: functional, cell-based; method in brief: as §5
[21] = tested on: A549; assay: Binding affinity to human TERT promoter DNA sequence in human A549 cells assessed as telomere restriction fragment length at 0.8 uM after 78 days by TeloTAGGG-based chemiluminescence assay (reference value: 3.4 kb); type: cell-based; method in brief: as §3
[22] = tested on: A549; assay: Cytotoxicity against human A549 cells assessed as colony formation at 0.8 uM incubated for 78 days followed by subculturing in compound-free medium measured after 14 days by crystal violet staining method relative to control; type: functional; method in brief: as §1
[23] = tested on: A549; assay: Binding affinity to human TERT promoter DNA sequence in human A549 cells assessed as telomere restriction fragment length at 0.8 uM after 30 days by TeloTAGGG-based chemiluminescence assay (reference value: 3.3 kb); type: cell-based; method in brief: as §3
[24] = tested on: A549; assay: Cytotoxicity against human A549 cells assessed as colony formation at 0.8 uM incubated for 6 days followed by subculturing in compound-free medium measured after 14 days by crystal violet staining method relative to control; type: functional; method in brief: as §1

With `O=C1c2ccc3c4ccc5c6c(ccc(c7ccc(c2c37)C(=O)N1CCN1CCCCC1)c64)C(=O)N(CCN1CCCCC1)C5=O` the Activity [1] was 89%, the Activity [2] was “Dose-dependent effect” and the Activity [3] was “Active”. For the same compound, the Activity [4] was “Dose-dependent effect”, the Activity [5] was 78% and the Activity [6] was 3.5 kilobase. For the same compound, the Activity [7] was “Dose-dependent effect”, the Activity [8] was “inactive” and the Activity [9] was 20%. The Activity [10] was “inactive”, the Activity [11] was 3.6 kilobase and the Activity [12] was “Dose-dependent effect”. For the same compound, the Activity [13] was 96%, the Activity [14] was “Dose-dependent effect” and the Activity [15] was 95%. For the same compound, the Activity [16] was 3.3 kilobase, the Activity [17] was 3 kilobase and the Activity [18] was 68%. For the same compound, the IC50 [19] was 1400 nM, the inhibition [19] was “Dose-dependent effect” and the Activity [20] was “inactive”. For the same compound, the Activity [21] was 2.7 kilobase, the Activity [22] was 66% and the Activity [23] was 3.1 kilobase. The Activity [24] was 93%.
